Six molecules from ChEMBL document CHEMBL3867452, “Acylphloroglucinolated Catechin and Phenylethyl Isocoumarin Derivatives from Agrimonia pilosa” (J Nat Prod, 2016) can be followed below.

One data set concerns BV-2. Description: Inhibition of LPS-induced NO production in mouse BV2 cells preincubated for 1 hr followed by LPS addition measured after 24 hrs by Griess assay. The data set is classed as functional, cell-based. The gist of the method: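 BV2 cells seeded at 4 × 10^4 cells/well. Compounds were dissolved in DMSO, final DMSO under 0.1%. Pretreatment lasted 1 h, then LPS 500 ng/mL was added and cells incubated 24 h. Nitrite in the medium was measured by Griess assay. IC50 given as mean ± SD of three experiments; ω-nitro-L-arginine methyl ester served as positive control.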

A further data set is filed under the species Mus musculus. The data set can be described thus: Cytotoxicity against mouse BV2 cells assessed as reduction in cell viability after 24 hrs by MTT assay. Type of data set: toxicity, cell-based. The settings on record: bv-2, 24 h. The gist of the method: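 BV2 microglia kept in DMEM with 10% FBS, penicillin 100 IU/mL and streptomycin, at 37.8 °C under 5% CO2. Cells were incubated 24 h in 96-well plates. Medium was then replaced with MTT 0.2 mg/mL for 3 h at 37.8 °C, and formazan was dissolved in DMSO. Absorbance read at 540 nm; viability given as percent of control.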

What is called IC50 is the concentration that inhibits the measured activity by half. In the data set with BV-2, `COc1c(C)c(O)c(Cc2c(O)cc(O)c3c2O[C@H](c2ccc(O)c(O)c2)[C@@H](O)C3)c(O)c1C(=O)C(C)C` had a half-maximal inhibitory concentration (IC50) of 54.6 µM. The Activity entry in the data set listed under Mus musculus is listed as “Non-Toxic”.
In the data set on BV-2, `CCCC(=O)c1c(O)c(Cc2c(O)cc(O)c3c2O[C@H](c2ccc(O)c(O)c2)[C@@H](O)[C@@H]3c2c(O)cc(O)c3c2O[C@H](c2ccc(O)c(O)c2)[C@H](O)C3)c(O)c(C)c1OC` had an IC50 of 43.6 to 52.4 µM. Also, the Activity entry in the data set filed under Mus musculus is recorded as “Non-Toxic”.
The like results for `CCCC(=O)c1c(O)c(Cc2c(O)cc(O)c3c2O[C@H](c2ccc(O)c(O)c2)[C@@H](O)C3)c(O)c(C)c1OC` were, in that order, 38.1 to 43.6 µM and “Non-Toxic”.
The like results for `COc1c(C)c(O)c(Cc2c(O)cc(O)c3c2O[C@H](c2ccc(O)c(O)c2)[C@@H](O)[C@@H]3c2c(O)cc(O)c3c2O[C@H](c2ccc(O)c(O)c2)[C@H](O)C3)c(O)c1C(=O)C(C)C` were, in that order, 38.1 µM and “Non-Toxic”.
On the same counts, the results for `CCC(C)C(=O)c1c(O)c(Cc2c(O)cc(O)c3c2O[C@H](c2ccc(O)c(O)c2)[C@@H](O)C3)c(O)c(C)c1OC` (stereo partly specified) are 60.4 µM and “Non-Toxic”.
With `COC(=O)[C@@H](N)CCCNC(=N)N[N+](=O)[O-]` [L-NAME], 24.7 µM corresponded to half-maximal inhibition in the data set with BV-2 (IC50).
